Measured values from different studies.
Each line is one published result; the experiments were not run side by side.
BCHE: Cholinesterase (BCHE, Homo sapiens, UniProt P06276)
MC4R: Melanocortin receptor 4 (MC4R, Homo sapiens, UniProt P32245)
Oprk1: Kappa-type opioid receptor (Oprk1, Mus musculus, UniProt P33534)

| Structure (SMILES) | target | test | test system | conditions | quantity | result |
| --- | --- | --- | --- | --- | --- | --- |
| CN1CCC[C@H]1c1cccnc1 | Muscarinic acetylcholine receptor M5 (CHRM5, Homo sapiens, UniProt P08912) | ligand displacement | – | 50 µM | inhibition | -4.76% |
| COc1cc(/C=C/C(=O)O)ccc1OCc1cn(CC(=O)Nc2cccc(Cl)c2)nn1 | BCHE | enzyme activity, inhibitor, Ellman | – | 40 µM | inhibition | 15.3% |
| [2H]c1c([2H])c([C@]2([2H])CCCN2C(=O)C(C)(C)Oc2ccc3cn[nH]c3c2)c([2H])c([2H])c1C([2H])([2H])[2H] | Peripheral plasma membrane protein CASK (CASK, Homo sapiens, UniProt O14936) | binding, competition with immobilised ligand | – | 1 µM | remaining binding | 89% |
| CCCC[C@H](NC(C)=O)C(=O)N[C@@H](C)C(=O)N[C@@H](Cc1c[nH]cn1)C(=O)N[C@@H](Cc1ccccc1)C(=O)N[C@@H](CCCNC(=N)N)C(=O)N[C@H](Cc1c[nH]c2ccccc12)C(=O)N[C@@H](CC(=O)O)C(=O)N[C@@H](CCCNC(=N)N)C(=O)N[C@@H](Cc1ccccc1)C(=O)N[C@@H](C(=O)N1CCC[C@@H]1C(N)=O)C(C)C | MC4R | cAMP, agonist | CHO-K1 | – | Emax | 100% |
| CC(C)[C@@H](CN1CCc2ccccc2C1)NC(=O)Cc1c[nH]c2ccccc12 | Oprk1 | ligand displacement, radioligand | – | 10 µM | inhibition | 89.1% |
| COc1cc(/C=C/C(=O)O)ccc1OCc1cn(CC(=O)Nc2ccccc2C)nn1 | BCHE | enzyme activity, inhibitor, Ellman | – | 40 µM | inhibition | 44.6% |
| Cc1c(CC(=O)N[C@@H](CN2CCc3ccccc3C2)C(C)C)cccc1[N+](=O)[O-] | Oprk1 | ligand displacement, radioligand | – | 10 µM | inhibition | 95.1% |
| COc1cc(/C=C/C(=O)O)ccc1OCc1cn(CC(=O)Nc2ccc(C)cc2)nn1 | BCHE | enzyme activity, inhibitor, Ellman | – | 40 µM | inhibition | 48.5% |
| CC(C)[C@@H](CN1CCc2ccccc2C1)NC(=O)c1cccc(-c2cccc(O)c2)c1 | Oprk1 | ligand displacement, radioligand | – | 10 µM | inhibition | 94.2% |
| CC(C)CC(=O)OC[C@H]1O[C@@](C#N)(c2ccc3c(N)ncnn23)[C@H](O)[C@@H]1O | MC4R | cell-free assay | – | 20 µM | inhibition | 6% |
